Measurements reported in ChEMBL document CHEMBL4765234 (J Med Chem, 2016).
Each block holds one compound with its values, some of them ahead of it. Calls of active or inactive are those of the source. The rule behind the calls is not given here.

Experiments:
[1] = Half-life in mouse at 10 mg/kg, po or 1 mg/kg, iv by LC/MS/MS analysis; assay type: ADME, organism-based; details: in vivo
In short: (§1)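 Mice, rats and beagle dogs dosed; blood drawn at set times into EDTA, processed to plasma and assayed by LC/MS/MS. Parameters (clearance, Vdss, terminal half-life, Cmax, Tmax, oral bioavailability) derived by noncompartmental analysis.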

[2] = Elimination half-life in rat plasma at 10 mg/kg, po or 3 mg/kg, iv by LC/MS/MS analysis; details: read-out: beta t1/2 (converted)
[3] = molecular target: Free fatty acid receptor 1 (Mus musculus) (UniProt Q76JU9); assay: Agonist activity at GPR40 in mouse pancreatic islets assessed as induction of glucose-mediated insulin secretion measured after 90 mins in EBSS buffer by ELISA; details: filed as agonist
[4] = Elimination half-life in mouse plasma at 10 mg/kg, po or 1 mg/kg, iv by LC/MS/MS analysis; details: read-out: beta t1/2 (converted)
[5] = Drug metabolism in dog hepatocytes assessed as O-dealkylation by measuring 4-((2,3-dihydrospiro[indene-1,4'-piperidine]-1'-yl)methyl)benzoic acid metabolite formation by LC-MS/MS analysis; assay type: ADME, cell-based, Canis lupus familiaris, Hepatocyte
[6] = Oral bioavailability in rat at 10 mg/kg by LC/MS/MS analysis; assay type: ADME, organism-based; details: in vivo; in short: as §1
[7] = Drug metabolism in dog urine assessed as N-dealkylation by LC-MS/MS analysis; assay type: ADME, tissue-based, Canis lupus familiaris
[8] = Drug metabolism in dog hepatocytes assessed as oxidation by LC-MS/MS analysis; assay type: ADME, cell-based, Canis lupus familiaris, Hepatocyte
[9] = Drug metabolism in mouse hepatocytes assessed as N-dealkylation by LC-MS/MS analysis; assay type: ADME, cell-based, Hepatocyte
[10] = Tmax in type 2 diabetic mellitus human at 270 mg, po administered as single dose; assay type: ADME, organism-based; details: in vivo
In short: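 Single oral dose given to type 2 diabetic subjects; plasma drug levels followed over time. Cmax, Tmax, terminal half-life, AUC(0−∞), CL/F and Vz/F obtained by noncompartmental analysis and reported as geometric means with CV%.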

[11] = Half life in type 2 diabetic mellitus human at 270 mg, po administered as single dose; assay type: ADME, organism-based; details: in vivo
In short: (§2)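 Type 2 diabetic subjects each received a single oral dose. Plasma drug levels were followed over time. Parameters were derived by noncompartmental analysis and reported as geometric means with CV%. CL/F is apparent total clearance and Vz/F is apparent terminal-phase volume.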

[12] = Apparent volume of distribution in type 2 diabetic mellitus human at 540 mg, po administered as single dose; assay type: ADME, organism-based; details: in vivo, read-out: Vz/F; in short: as §2
[13] = Apparent clearance in type 2 diabetic mellitus human at 1080 mg, po administered as single dose; assay type: ADME, organism-based; details: in vivo; in short: as §2
[14] = AUC ( 0 to infinity) in type 2 diabetic mellitus human at 270 mg, po administered as single dose; assay type: ADME, organism-based; set-up: time infinity, route oral, dose 270 mg; details: in vivo; in short: as §2
[15] = Apparent clearance in type 2 diabetic mellitus human at 270 mg, po administered as single dose; assay type: ADME, organism-based; details: in vivo; in short: as §2
[16] = Drug distribution in C57BL/6 mouse colon at 3 microg/kg, iv administered as single dose observed at 20 to 40 mins by LC-MS/MS analysis; assay type: ADME, organism-based; details: in vivo, 0.003 mg/kg, time 20-40 min, dose 3 µg/kg
In short: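 Tracer microdose study in fed male C57BL/6 mice: single 3 μg/kg IV dose in 25% HP-BCD. Mice were killed by cervical dislocation, and spleen, ascending colon, skeletal muscle and plasma were sampled at 20 and 40 min.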

Free fatty acid receptor 1 (Mus musculus), sequence (Q76JU9 whole entry): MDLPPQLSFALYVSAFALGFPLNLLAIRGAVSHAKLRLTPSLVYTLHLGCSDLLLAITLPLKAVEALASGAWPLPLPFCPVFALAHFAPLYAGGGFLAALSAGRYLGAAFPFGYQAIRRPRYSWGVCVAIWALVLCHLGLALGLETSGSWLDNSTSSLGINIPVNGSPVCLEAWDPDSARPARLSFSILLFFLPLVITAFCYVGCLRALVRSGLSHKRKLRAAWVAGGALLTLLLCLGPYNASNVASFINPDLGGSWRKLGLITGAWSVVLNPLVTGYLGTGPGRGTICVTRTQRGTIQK

Compound: CC#C[C@@H](CC(=O)O)c1ccc(OCc2ccc(CN3CCC4(C=Cc5ccccc54)CC3)cc2)cc1 [LY2881835]
- half-life [1]: 2.1 h
- half-life [2]: 2 h
- Activity [3]: Active
- half-life [4]: 2 h
- Drug metabolism [5]: Metabolite_Detected
- bioavailability [6]: 71%

Compound: CC#C[C@@H](CC(=O)O)c1ccc(OCc2ccc(CN3CCC4(CCc5ccccc54)CC3)s2)cc1
- Drug metabolism [7]: Metabolite_Detected
- Drug metabolism [8]: Metabolite_Detected
- Drug metabolism [9]: Metabolite_Detected

- Tmax [10]: 2.75 h
- half-life [11]: 12.1 h
- Vd/F [12]: 273 L
- CL/F [13]: 185 mL/min
- AUC(0-inf) [14]: 19400 ng·h/mL
- CL/F [15]: 232 mL/min
Compound: CC#C[C@@H](CC(=O)O)c1ccc(OCc2ccc(CN3CCCc4cccc(OC)c43)s2)cc1

Compound: CC#C[C@@H](CC(=O)O)c1ccc(OCc2ccc(CN3CCC4(C=Cc5ccccc54)CC3)s2)cc1
- Drug uptake [16]: Active
